Results on 16 compounds are retold here after ChEMBL document CHEMBL1132135, “Potent, orally absorbed glucagon receptor antagonists” (Bioorg Med Chem Lett, 1999).

For orientation: IC50 means the midpoint of a concentration-inhibition curve. As usually defined, the Inhibition is the percentage by which the read-out fell short of the control. By inhibition is commonly meant how much of the control response was suppressed.

Data set [1] has as its target T1, Glucagon receptor (Mus musculus, UniProt Q61606). As to the kind of experiment: Binding affinity towards glucagon receptor determined by reduction in binding of [125I]glucagon to the murine glucagon receptor (GGR) expressed on CHO cells in absence of Mg+2. Format: cell-based.
Data set [2] has as its target T2, Glucagon receptor (Homo sapiens, UniProt P47871). Description: biochemical. Format: cell-based, CHO.
Data set [3] concerns the target T2, Glucagon receptor. Description: Binding affinity towards glucagon receptor determined by reduction in binding of [125I]glucagon to the human glucagon receptor (GGR) expressed on CHO cells in presence of Mg+2. Format: cell-based. In short, it runs like this: (§1)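 Radioligand binding to the glucagon receptor was run with 5 mM Mg2+ added, described as a physiological concentration.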

The target in data set [4] is Mitogen-activated protein kinase 14 (Homo sapiens, UniProt Q16539). Description: Inhibitory activity against p38-alpha kinase.
Chain of Mitogen-activated protein kinase 14 (Q16539 whole entry): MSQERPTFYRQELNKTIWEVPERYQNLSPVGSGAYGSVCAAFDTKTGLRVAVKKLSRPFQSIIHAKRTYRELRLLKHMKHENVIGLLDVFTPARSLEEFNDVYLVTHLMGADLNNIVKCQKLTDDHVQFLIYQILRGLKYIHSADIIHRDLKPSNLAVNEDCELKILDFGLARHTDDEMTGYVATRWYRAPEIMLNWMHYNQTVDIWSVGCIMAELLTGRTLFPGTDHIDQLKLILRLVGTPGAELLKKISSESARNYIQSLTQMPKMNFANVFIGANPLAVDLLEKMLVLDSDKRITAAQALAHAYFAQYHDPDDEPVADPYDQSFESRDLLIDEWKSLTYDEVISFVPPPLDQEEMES
A short description of data set [5]: Selectivity ratio between the binding value of human glucagon receptor (GGR) with Mg+2 and the value of p38 kinase.
The target in data set [6] is T1, Glucagon receptor. Description: Binding affinity towards glucagon receptor determined by reduction in binding of 125 I-glucagon to the murine glucagon receptor (mGLUR) expressed on CHO cells in presence of Mg+2 at 3 uM.
The nature of data set [7]: Inhibition of p38 kinase at 1 uM.
Data set [8] addresses Glucagon receptor (Mus musculus) (UniProt Q61606). Description: (§2) Binding affinity towards glucagon receptor determined by reduction in binding of 125 I-glucagon to the murine glucagon receptor (mGLUR) expressed on CHO cells in presence of Mg+2. Format: cell-based. The following applies: concentration not given here. Put shortly: as §1
The target is the same in data set [9]. As to the kind of experiment: Binding affinity towards glucagon receptor determined by reduction in binding of 125 I-glucagon to the murine glucagon receptor (mGLUR) expressed on CHO cells in presence of Mg+2 at 3 uM. Format: cell-based.
Data set [10] concerns the target T1, Glucagon receptor. The description is as §2. Format: cell-based. Put shortly: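 Mg2+ added at 5 mM, a physiological level, to the binding medium. IC50 reported in µM, with the number of determinations noted; where no IC50 was reached, percent inhibition is given at a single tested concentration.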
The nature of data set [11]: Inhibition of p38 kinase at 5 uM.
The target of data set [12] is Glucagon receptor (Mus musculus) (UniProt Q61606). Description: (§3) Binding affinity towards glucagon receptor determined by reduction in binding of 125 I-glucagon to the murine glucagon receptor (mGLUR) expressed on CHO cells in presence of Mg+2 at 1 uM. Format: cell-based.
Chain of Glucagon receptor (Mus musculus) (Q61606 whole entry): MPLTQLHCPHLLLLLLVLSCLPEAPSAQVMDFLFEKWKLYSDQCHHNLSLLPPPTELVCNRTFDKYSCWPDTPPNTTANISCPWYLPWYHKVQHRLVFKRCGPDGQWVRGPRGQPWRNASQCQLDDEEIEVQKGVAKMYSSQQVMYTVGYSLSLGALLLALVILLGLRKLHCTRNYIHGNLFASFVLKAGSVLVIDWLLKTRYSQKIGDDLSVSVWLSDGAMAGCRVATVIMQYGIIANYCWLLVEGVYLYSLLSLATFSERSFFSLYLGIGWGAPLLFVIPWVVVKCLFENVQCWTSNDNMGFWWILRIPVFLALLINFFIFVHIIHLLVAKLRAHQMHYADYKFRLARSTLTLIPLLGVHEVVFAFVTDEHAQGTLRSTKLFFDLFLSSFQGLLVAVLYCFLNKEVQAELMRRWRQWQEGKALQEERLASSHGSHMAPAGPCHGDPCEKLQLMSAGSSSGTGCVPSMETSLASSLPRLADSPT
Data set [13] is described as follows: Inhibition of p38 kinase at 40 uM.
The nature of data set [14]: Concentration in plasma (portal) following oral dose in rats at 0.25 hr. Format: ADME, organism-based. Particulars: rat. In short, it runs like this: (§4)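 Fasted male Sprague-Dawley rats (300-400 g) were gavaged at 3.0 mg/kg, using a 0.3 mg/mL solution in 5% PEG-400/5% Tween-80/90% water at 10 mL/kg. At each time point animals were CO2-anesthetized. Portal vein blood was drawn first, then cardiac puncture at sacrifice. Samples were heparinized, held at 0 °C for up to 2 h, then centrifuged. Plasma proteins were precipitated with acetonitrile and analyzed by LC/MS/MS.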

Data set [15] can be described thus: Concentration in plasma (portal) following oral dose in rats at 1 hr. Format: ADME, organism-based. The following applies: rat. In short, it runs like this:
as §4

Data set [16] can be described thus: Concentration in plasma (portal) following oral dose in rats at 2 hr. Particulars: rat. Format: ADME, organism-based. Put shortly:
as §4

Data set [17] in a line: Concentration in plasma (systemic) following oral dose in rats at 0.25 hr. The following applies: rat. Format: ADME, organism-based. Put shortly:
as §4

A short description of data set [18]: Concentration in plasma (systemic) following oral dose in rats at 1 hr. Format: ADME, organism-based. The following applies: rat. In short, it runs like this: as §4
Data set [19] in a line: Concentration in plasma (systemic) following oral dose in rats at 2 hr. The following applies: rat. Format: ADME, organism-based. Put shortly:
as §4

Data set [20] is described as follows: Concentration in plasma (systemic) following oral dose in mouse at 0.25 hr. Format: ADME, organism-based. Put shortly:
(§5)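 Oral gavage in CD1 mice at 50 mg/kg, vehicle 5% PEG-400/5% Tween-80/90% water, 10 mL/kg. At each time point mice were CO2-anesthetized and bled by cardiac puncture at sacrifice. Samples were heparinized, kept at 0 °C for up to 2 h, then centrifuged to plasma. Plasma proteins were precipitated with acetonitrile and analyzed by HPLC.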

Data set [21] in a line: Concentration in plasma (systemic) following oral dose in mouse at 1 hr. Format: ADME, organism-based. Put shortly:
as §5

The nature of data set [22]: Concentration in plasma (systemic) following oral dose in mouse at 24 hr. Format: ADME, organism-based. Put shortly:
as §5

Data set [23] in a line: Concentration in plasma (systemic) following oral dose in mouse at 2 hr. Format: ADME, organism-based. Put shortly:
as §5

Data set [24] in a line: Concentration in plasma (systemic) following oral dose in mouse at 4 hr. Format: ADME, organism-based. In short, it runs like this:
as §5

Data set [25] in a line: Concentration in plasma (systemic) following oral dose in mouse at 6 hr. Format: ADME, organism-based. Put shortly: as §5
Data set [26] has as its target T2, Glucagon receptor. Description: Binding affinity towards glucagon receptor determined by reduction in binding of 125 I-glucagon to the human glucagon receptor (hGLUR) expressed on CHO cells in absence of Mg+2 at 2 uM. Format: cell-based.
Data set [27] can be described thus: Inhibition of p38 kinase at 2 uM.
Data set [28] deals with T1, Glucagon receptor. Description: Binding affinity towards glucagon receptor determined by reduction in binding of 125 I-glucagon to the murine glucagon receptor (mGLUR) expressed on CHO cells in absence of Mg. Format: cell-based.
Data set [29] can be described thus: Inhibition of p38 kinase. The following applies: concentration not given here.
The nature of data set [30]: Inhibition of p38 kinase at 10 uM.
Data set [31] concerns the target T1, Glucagon receptor. The data set is described as §3. Format: cell-based.

T2 sequence (P47871 whole entry): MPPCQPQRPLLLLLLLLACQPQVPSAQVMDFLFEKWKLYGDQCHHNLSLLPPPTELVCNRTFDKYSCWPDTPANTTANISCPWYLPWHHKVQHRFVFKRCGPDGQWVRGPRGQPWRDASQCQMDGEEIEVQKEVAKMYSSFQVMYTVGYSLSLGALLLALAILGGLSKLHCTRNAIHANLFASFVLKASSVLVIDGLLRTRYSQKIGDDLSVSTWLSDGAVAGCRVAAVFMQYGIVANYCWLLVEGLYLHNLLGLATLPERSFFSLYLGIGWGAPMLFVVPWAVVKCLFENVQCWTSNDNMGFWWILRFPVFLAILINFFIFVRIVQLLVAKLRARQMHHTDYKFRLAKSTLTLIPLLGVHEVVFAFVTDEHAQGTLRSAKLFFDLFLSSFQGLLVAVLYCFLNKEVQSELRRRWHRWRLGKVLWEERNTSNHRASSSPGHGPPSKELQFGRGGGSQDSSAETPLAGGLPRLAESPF
T1 sequence (Q61606 whole entry): as the sequence (Q61606 whole entry) above

As for `Clc1ccc(-c2cc(-c3ccc(Cl)cc3)c(-c3ccncc3)[nH]2)cc1`, the IC50 on Glucagon receptor [1] worked out at 220 nM; against Glucagon receptor [2], 190 nM; at Glucagon receptor [3] it was 810 nM; in data set [4], 160 nM. Further, in [5], the Ratio turned out to be 5. Besides, on Glucagon receptor [6], the Inhibition came to 42%.
`O=C(NCc1ccccc1)c1cc(-c2ccc(Cl)cc2)[nH]c1-c1ccncc1` showed a 50% inhibitory concentration (IC50) against Glucagon receptor [2] of more than 3000 nM. In data set [7], this compound displayed an inhibition of 0%.
On to `CC(C)COc1ccccc1-c1cc(-c2ccc(Cl)cc2)[nH]c1-c1ccncc1`, for which the IC50 on Glucagon receptor [1] was 150 nM; on Glucagon receptor [2], 3 nM; at Glucagon receptor [3], 200 nM; in data set [4], 3760 nM. Further, in [8], the inhibition was found to be 17%. Also, the Ratio in [5] stood at 0.05.
In the case of `N#Cc1ccc(-c2cc(-c3ccc(F)cc3)c(-c3ccncc3)[nH]2)cc1`, the IC50 at Glucagon receptor [1] came out at 230 nM; against Glucagon receptor [2], 140 nM; on Glucagon receptor [3] it was 4900 nM; in [4], 50 nM. Moreover, in data set [9], the inhibition stood at 42%. For the same compound, the Ratio in data set [5] was 102.
On to `CCCNc1ccccc1-c1cc(-c2ccc(Cl)cc2)[nH]c1-c1ccncc1`, for which the concentration for half-maximal inhibition (IC50) was more than 3000 nM at Glucagon receptor [10], 440 nM on Glucagon receptor [1], 20 nM on Glucagon receptor [2] and 270 nM at Glucagon receptor [3]. In data set [11], the inhibition was found to be 52%.
As for `CCCCOc1ccccc1-c1cc(-c2ccc(Cl)cc2)[nH]c1-c1ccncc1`, the IC50 on Glucagon receptor [10] was 1200 nM; at Glucagon receptor [1], 80 nM; at Glucagon receptor [2], 10 nM; at Glucagon receptor [3] it was 180 nM. In data set [7], this compound came in with an inhibition of 16%.
Regarding `CCOc1ccccc1-c1cc(-c2ccc(Cl)cc2)[nH]c1-c1ccncc1`, the half-inhibitory concentration (IC50) on Glucagon receptor [1] is 340 nM; at Glucagon receptor [2], 40 nM; at Glucagon receptor [3] it was 500 nM; in [4], 14200 nM. Moreover, in data set [8], the inhibition turned out to be 22%. Further, the Ratio in [5] came out at 0.03.
With `C=CCOc1ccccc1-c1cc(-c2ccc(Cl)cc2)[nH]c1-c1ccncc1`, the concentration for half-maximal inhibition (IC50) on Glucagon receptor [1] is 270 nM; against Glucagon receptor [2] it was 17 nM; at Glucagon receptor [3] it was 260 nM; in data set [4], 4740 nM. In data set [9], the inhibition turned out to be 50%. Moreover, the Ratio in [5] is 0.05.
For `O=C(OCc1ccccc1)c1cc(-c2ccc(Cl)cc2)[nH]c1-c1ccncc1`, the IC50 was found to be 800 nM on Glucagon receptor [1], 60 nM against Glucagon receptor [2] and 1300 nM on Glucagon receptor [3]. Moreover, the inhibition turned out to be 8% in data set [12] and 69% in data set [13].
For `COc1ccccc1-c1cc(-c2ccc(Cl)cc2)[nH]c1-c1ccncc1`, the half-maximal inhibitory concentration (IC50) at Glucagon receptor [1] worked out at 400 nM; at Glucagon receptor [2], 70 nM; on Glucagon receptor [3], 500 nM; in data set [4] it was 2650 nM. Also, the inhibition in data set [8] worked out at 6%. The Ratio in data set [5] was 0.18.
Take `CCCOc1ccc(Br)cc1-c1cc(-c2ccc(Cl)cc2)[nH]c1-c1ccncc1`: the concentration at 0.25 h is 25 nM in data set [14], 9 nM in [17] and 1700 nM in data set [20]. For the same compound, the concentration at 1 h is 1240 nM in [15], 590 nM in [18] and 15.2 µM in data set [21]. In addition, the concentration at 2 h in data set [16] came out at 1400 nM; in data set [19], 840 nM; in data set [23], 11.7 µM. The same compound gave a concentration at 24 h in [22] of 700 nM. Further, the concentration at 4 h in [24] stood at 16.5 µM. The compound further had a concentration at 6 h in data set [25] of 13.1 µM. Besides, the IC50 on Glucagon receptor [10] is 250 nM; at Glucagon receptor [1] it was 37 nM; at Glucagon receptor [2] it was 7 nM; on Glucagon receptor [3], 170 nM; in [4], 1440 nM. In addition, the Ratio in data set [5] came out at 0.12.
For the compound `C[S+]([O-])c1ccc(-c2nc(-c3ccc(F)cc3)c(-c3ccncc3)[nH]2)cc1` (stereo not given) [SB-203580], the inhibition at Glucagon receptor [26] was 18%. This compound also displayed an IC50 in data set [27] of 37 nM.
On to `Clc1ccc(-c2cc(-c3cccc(Br)c3)c(-c3ccncc3)[nH]2)cc1`, for which the half-maximal inhibitory concentration (IC50) is 230 nM at Glucagon receptor [28], 150 nM against Glucagon receptor [2], 1700 nM at Glucagon receptor [3] and 80 nM in data set [4]. In addition, the inhibition in [12] stood at 48%. The Ratio in [5] came out at 21.2.
On to `CCCOc1cccc(OCCC)c1-c1cc(-c2ccc(Cl)cc2)[nH]c1-c1ccncc1`, for which the concentration for half-maximal inhibition (IC50) on Glucagon receptor [10] was more than 3000 nM; at Glucagon receptor [1], 670 nM; against Glucagon receptor [2], 40 nM; at Glucagon receptor [3], 290 nM. The compound also gave an inhibition in data set [29] of 5%.
As for `CCCOc1ccc(Cl)cc1-c1cc(-c2ccc(Cl)cc2)[nH]c1-c1ccncc1`, the IC50 on Glucagon receptor [10] stood at 1000 nM; at Glucagon receptor [1] it was 50 nM; against Glucagon receptor [2] it was 6 nM; on Glucagon receptor [3], 170 nM. In addition, the inhibition in data set [30] came out at 31%.
Take `Fc1ccc(-c2cc(-c3ccc(F)cc3)c(-c3ccncc3)[nH]2)cc1`: the IC50 at Glucagon receptor [1] amounted to 430 nM; against Glucagon receptor [2], 90 nM; at Glucagon receptor [3] it was 350 nM; in data set [4], 340 nM. The Ratio in data set [5] was 1. Moreover, the Inhibition at Glucagon receptor [31] came out at 7%.
